Measured values published in ChEMBL document CHEMBL3124927, “New C(4)- and C(1)-derivatives of furo[3,4-c]pyridine-3-ones and related compounds: evidence for site-specific inhibition of the constitutive proteasome and its immunoisoform” (Bioorg Med Chem Lett, 2014).
Calls of active or inactive are those of the source. The calls are words filed in the database; no cut-off is given here.

Columns and labels:
[1] = Inhibition of 20s constitutive proteasome beta 2 subunit trypsin-like activity in rabbit erythrocytes using Boc-LRR-AMC as substrate incubated for 15 mins prior to substrate addition measured after 45 mins by fluorescence assay; type: cell-based, Oryctolagus cuniculus
How it was run: (§1)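 Purified rabbit erythrocyte constitutive 20S fraction, 0.27 nM enzyme, pre-incubated 15 min with or without inhibitor, then Boc-LRR-AMC added. Buffer at pH 7.5. Fluorescence read-out. IC50 is from a plot of percent inhibition against inhibitor concentration, Hill-equation fit.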

[2] = Inhibition of 20s constitutive proteasome beta 5 subunit chymotrypsin-like activity in rabbit erythrocytes using Suc-LLVY-AMC as substrate incubated for 15 mins prior to substrate addition measured after 45 mins by fluorescence assay; type: cell-based, Oryctolagus cuniculus
How it was run: (§2)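 Purified rabbit erythrocyte constitutive 20S fraction, 0.27 nM enzyme, pre-incubated 15 min with or without inhibitor before substrate addition. Buffer pH 7.5: 20 mM Tris, 1 mM DTT, 10% glycerol, 0.02% (w/v) SDS. Fluorescence read-out. IC50 is from a percent inhibition versus concentration plot, fitted with a Hill-type equation.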

[3] = Inhibition of 20s constitutive proteasome beta 1 subunit caspase-like activity in rabbit erythrocytes using Z-LLE-betaNA as substrate incubated for 15 mins prior to substrate addition measured after 45 mins by fluorescence assay; type: cell-based, Oryctolagus cuniculus; how it was run: as §2
[4] = target: Cathepsin B (Homo sapiens) (UniProt P07858); experiment: Inhibition of human cathepsin B using Z-RR-AMC as substrate by fluorescence assay
How it was run: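 Human cathepsin B fraction, Z-RR-AMC substrate, at 37 °C in 352 mM KH2PO4, 48 mM Na2HPO4, 1 mM EDTA, 1 mM DTT, pH 6. Fluorescence read-out. IC50 is from percent inhibition versus inhibitor concentration.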

[5] = target: T1, Calpain-1 catalytic subunit (Homo sapiens) (UniProt P07384); experiment: Inhibition of human calpain-1 using Suc-LLVY-AMC as substrate by fluorescence assay
T1 sequence (whole entry): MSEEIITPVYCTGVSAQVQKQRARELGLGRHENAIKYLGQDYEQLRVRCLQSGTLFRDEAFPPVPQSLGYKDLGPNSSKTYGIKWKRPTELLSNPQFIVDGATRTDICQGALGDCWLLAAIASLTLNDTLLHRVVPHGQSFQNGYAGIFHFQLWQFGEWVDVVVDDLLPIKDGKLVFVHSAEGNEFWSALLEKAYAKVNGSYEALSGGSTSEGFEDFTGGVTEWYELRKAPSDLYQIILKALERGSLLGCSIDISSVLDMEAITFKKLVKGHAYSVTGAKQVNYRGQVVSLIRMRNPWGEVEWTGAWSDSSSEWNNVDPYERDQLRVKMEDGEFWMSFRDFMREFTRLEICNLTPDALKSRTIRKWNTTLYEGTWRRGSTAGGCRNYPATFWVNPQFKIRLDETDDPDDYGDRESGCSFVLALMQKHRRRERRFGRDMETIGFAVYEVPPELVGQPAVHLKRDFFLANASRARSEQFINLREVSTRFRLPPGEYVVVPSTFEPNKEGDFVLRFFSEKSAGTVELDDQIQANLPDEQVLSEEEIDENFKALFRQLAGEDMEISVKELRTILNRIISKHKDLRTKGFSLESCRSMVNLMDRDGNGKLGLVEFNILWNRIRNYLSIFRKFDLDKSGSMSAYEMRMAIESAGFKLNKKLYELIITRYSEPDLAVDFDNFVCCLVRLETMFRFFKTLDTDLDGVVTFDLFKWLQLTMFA
How it was run: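 Human calpain I fraction, Suc-LLVY-AMC substrate, at 25 °C in 50 mM Tris, 10 mM DTT with CaCl2, pH 7.2. Fluorescence read-out. IC50 is from percent inhibition versus inhibitor concentration.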

Oryctolagus cuniculus = species: Oryctolagus cuniculus; experiment: Inhibition of 20s constitutive proteasome beta 2 subunit trypsin-like activity in rabbit erythrocytes using Boc-LRR-AMC as substrate at 100 uM incubated for 15 mins prior to substrate addition measured after 45 mins by fluorescence assay relative to control; type: cell-based; how it was run: as §1

| IC50 [1] | IC50 [2] | IC50 [3] | inhibition [4] | inhibition [5] | IC50 ([3]; read-out: IC50) [µM] | IC50 ([1]; read-out: IC50) [µM] | SMILES | inhibition (Oryctolagus cuniculus) [%] | IC50 ([2]; read-out: IC50) [µM] |
| --- | --- | --- | --- | --- | --- | --- | --- | --- | --- |
| Not Active | Not Active | Not Active | – | – | – | – | C=C1c2c(nc[nH]c2=O)OC1(C)c1ccccc1 (stereo not drawn) | – | – |
| Not Active | Not Active | – | inactive | inactive | 16.7 | – | CC1(C)OC(=O)c2c1ccnc2O | – | – |
| – | Not Active | Not Active | – | – | – | – | C=C1c2c(ncn(-c3ccc(Br)cc3)c2=O)OC1(C)C | 29 | – |
| Not Active | Not Active | Not Active | – | – | – | – | C=C1c2c(ncn(CCO)c2=O)OC1(C)C | – | – |
| Not Active | Not Active | Not Active | inactive | inactive | – | – | CC1(C)OC(=O)C(C(N)=O)=C1/C=C/c1ccccc1 | – | – |
| Not Active | Not Active | – | inactive | inactive | 27.8 | – | O=C1OC2(CCCCC2)c2ccnc(O)c21 | – | – |
| – | Not Active | Not Active | – | – | – | 56 | Cc1sc2ncn(CCc3ccc(Cl)cc3)c(=O)c2c1C | – | – |
| – | Not Active | Not Active | – | – | – | – | O=c1c2c(-c3ccc(Cl)cc3)csc2ncn1CCc1ccccc1 | 48 | – |
| Not Active | Not Active | Not Active | – | – | – | – | C=C1c2c(ncn(CC(O)COc3ccccc3)c2=O)OC1(C)C (stereo not drawn) | – | – |
| Not Active | Not Active | Not Active | inactive | inactive | – | – | CC(N)C1=C(c2ccccc2)C(C)(C)OC1=O (stereo not drawn) | – | – |
| Not Active | Not Active | Not Active | inactive | inactive | – | – | CCOC(=O)C1=C(/C=C/N(C)C)C(C)(C)OC1=O | – | – |
| – | Not Active | Not Active | – | – | – | – | O=c1c2c(-c3ccc(Cl)cc3)csc2ncn1CCc1ccc(Cl)cc1 | 52 | – |
| – | Not Active | Not Active | inactive | inactive | – | 88 | Cc1nccc2c1C(=O)OC2(C)C | – | – |
| Not Active | Not Active | – | inactive | inactive | 8.4 | – | Nc1nccc2c1C(=O)OC21CCCCC1 | – | – |
| Not Active | Not Active | Not Active | – | – | – | – | CC12CCCC=C1c1c(nc[nH]c1=O)O2 (stereo not drawn) | – | – |
| – | – | Not Active | inactive | inactive | – | 8.7 | Cc1cc(=O)oc2cc[nH]c(=O)c12 | – | 29.4 |
| – | Not Active | Not Active | – | – | – | 59 | C=C1c2c(nc[nH]c2=O)OC1(C)C | – | – |
| Not Active | Not Active | – | inactive | inactive | 16.1 | – | Cc1nccc2c1C(=O)OC21CCCCC1 | – | – |
| Not Active | Not Active | Not Active | – | – | – | – | Cc1ccc(CCn2cnc3sc(C)c(C)c3c2=O)cc1 | – | – |
| Not Active | Not Active | Not Active | inactive | inactive | – | – | CC1(C)OC(=O)C(C(N)=S)=C1c1ccccc1 | – | – |
| Not Active | Not Active | Not Active | inactive | inactive | – | – | O=c1[nH]ccc2c1c(=O)oc1ccccc12 | – | – |
| Not Active | Not Active | – | inactive | inactive | 48.1 | – | CC1(C)OC(=O)c2c1ccnc2NCC(O)COc1ccccc1 (stereo not drawn) | – | – |

| SMILES | IC50 [1] | IC50 [2] | IC50 [3] | inhibition [4] | inhibition [5] | IC50 ([3]; read-out: IC50) [µM] | IC50 ([1]; read-out: IC50) [µM] | inhibition (Oryctolagus cuniculus) [%] | IC50 ([2]; read-out: IC50) [µM] |
| --- | --- | --- | --- | --- | --- | --- | --- | --- | --- |
| C[C@@]12OC(=O)[C@]1([C@@H](O)[C@@H]1C=CCCC1)NC(=O)[C@@H]2CCCl [MARIZOMIB] | – | – | – | – | – | 0.46 | 0.021 | – | 0.0026 |
